A short description of data set [1]: Solubility of the compound at pH 7. It counts as physicochemical. Particulars: buffer.
Data set [2] concerns the target PH-interacting protein (Homo sapiens) (UniProt Q8WWQ0). The experiment in a line: Inhibition of His6FLAG-tagged PHIP-BD2 expressed in Escherichia coli assessed as change in melting temperature at 100 uM by thermal shift assay. In short, it runs like this: (§1)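 Thermal melt: protein heated with or without 100 μM compound, at least duplicate; Sypro orange at 1:1000 in PBS with 10% glycerol; ramp 1 °C/min, fluorescence read every 0.5 °C; ΔTm reported.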

Data set [3] has as its target Bromodomain-containing protein 2 (Homo sapiens, UniProt P25440). The experiment in a line: Inhibition of His6FLAG-tagged BRD2-BD1 expressed in Escherichia coli assessed as change in melting temperature at 100 uM by thermal shift assay. In short, it runs like this:
as §1

For data set [4], the target named is T1, ATPase family AAA domain-containing protein 2B (Homo sapiens) (UniProt Q9ULI0).
T1 sequence (whole entry): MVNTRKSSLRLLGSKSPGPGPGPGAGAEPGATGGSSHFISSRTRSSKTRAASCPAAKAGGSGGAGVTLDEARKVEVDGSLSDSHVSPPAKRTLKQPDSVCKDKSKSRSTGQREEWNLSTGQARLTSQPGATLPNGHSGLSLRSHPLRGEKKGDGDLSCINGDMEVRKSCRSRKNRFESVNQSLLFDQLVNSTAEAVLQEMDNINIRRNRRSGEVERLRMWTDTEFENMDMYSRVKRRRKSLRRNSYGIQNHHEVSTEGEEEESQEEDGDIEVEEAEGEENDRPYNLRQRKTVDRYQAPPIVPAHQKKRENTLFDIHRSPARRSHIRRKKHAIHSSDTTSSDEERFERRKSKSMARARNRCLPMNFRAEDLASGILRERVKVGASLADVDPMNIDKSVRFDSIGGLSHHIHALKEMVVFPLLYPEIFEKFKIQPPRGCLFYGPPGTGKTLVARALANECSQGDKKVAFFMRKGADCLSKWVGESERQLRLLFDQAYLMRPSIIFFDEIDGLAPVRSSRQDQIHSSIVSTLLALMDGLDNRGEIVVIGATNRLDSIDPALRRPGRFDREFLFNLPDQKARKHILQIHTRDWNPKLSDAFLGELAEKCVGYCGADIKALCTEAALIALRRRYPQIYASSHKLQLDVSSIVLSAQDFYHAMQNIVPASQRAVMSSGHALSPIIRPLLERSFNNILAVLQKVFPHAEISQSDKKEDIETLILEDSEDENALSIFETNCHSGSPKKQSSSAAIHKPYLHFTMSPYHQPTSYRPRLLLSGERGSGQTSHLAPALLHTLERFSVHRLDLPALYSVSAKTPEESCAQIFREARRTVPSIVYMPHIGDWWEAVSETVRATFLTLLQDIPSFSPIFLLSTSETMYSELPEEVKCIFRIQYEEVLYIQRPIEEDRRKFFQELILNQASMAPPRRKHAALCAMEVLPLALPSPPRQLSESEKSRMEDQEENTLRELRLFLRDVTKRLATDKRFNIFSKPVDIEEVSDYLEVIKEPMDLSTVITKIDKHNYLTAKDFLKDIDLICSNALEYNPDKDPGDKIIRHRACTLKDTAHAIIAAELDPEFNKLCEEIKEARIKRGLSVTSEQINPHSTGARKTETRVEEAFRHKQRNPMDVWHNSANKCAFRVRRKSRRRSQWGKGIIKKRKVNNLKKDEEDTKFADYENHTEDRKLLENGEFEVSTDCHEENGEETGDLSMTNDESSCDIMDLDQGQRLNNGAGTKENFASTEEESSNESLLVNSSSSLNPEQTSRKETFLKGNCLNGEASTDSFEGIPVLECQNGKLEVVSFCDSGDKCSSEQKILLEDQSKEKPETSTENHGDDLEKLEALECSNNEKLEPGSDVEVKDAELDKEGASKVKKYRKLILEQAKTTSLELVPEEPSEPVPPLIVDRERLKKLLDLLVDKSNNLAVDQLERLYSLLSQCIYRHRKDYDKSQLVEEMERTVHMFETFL
The experiment in a line: Inhibition of His6FLAG-tagged ATD2B expressed in Escherichia coli assessed as change in melting temperature at 100 uM by thermal shift assay. In short, it runs like this:
as §1

In data set [5] the target is T2, E3 ubiquitin-protein ligase TRIM33 (Homo sapiens) (UniProt Q9UPN9).
T2 sequence (whole entry): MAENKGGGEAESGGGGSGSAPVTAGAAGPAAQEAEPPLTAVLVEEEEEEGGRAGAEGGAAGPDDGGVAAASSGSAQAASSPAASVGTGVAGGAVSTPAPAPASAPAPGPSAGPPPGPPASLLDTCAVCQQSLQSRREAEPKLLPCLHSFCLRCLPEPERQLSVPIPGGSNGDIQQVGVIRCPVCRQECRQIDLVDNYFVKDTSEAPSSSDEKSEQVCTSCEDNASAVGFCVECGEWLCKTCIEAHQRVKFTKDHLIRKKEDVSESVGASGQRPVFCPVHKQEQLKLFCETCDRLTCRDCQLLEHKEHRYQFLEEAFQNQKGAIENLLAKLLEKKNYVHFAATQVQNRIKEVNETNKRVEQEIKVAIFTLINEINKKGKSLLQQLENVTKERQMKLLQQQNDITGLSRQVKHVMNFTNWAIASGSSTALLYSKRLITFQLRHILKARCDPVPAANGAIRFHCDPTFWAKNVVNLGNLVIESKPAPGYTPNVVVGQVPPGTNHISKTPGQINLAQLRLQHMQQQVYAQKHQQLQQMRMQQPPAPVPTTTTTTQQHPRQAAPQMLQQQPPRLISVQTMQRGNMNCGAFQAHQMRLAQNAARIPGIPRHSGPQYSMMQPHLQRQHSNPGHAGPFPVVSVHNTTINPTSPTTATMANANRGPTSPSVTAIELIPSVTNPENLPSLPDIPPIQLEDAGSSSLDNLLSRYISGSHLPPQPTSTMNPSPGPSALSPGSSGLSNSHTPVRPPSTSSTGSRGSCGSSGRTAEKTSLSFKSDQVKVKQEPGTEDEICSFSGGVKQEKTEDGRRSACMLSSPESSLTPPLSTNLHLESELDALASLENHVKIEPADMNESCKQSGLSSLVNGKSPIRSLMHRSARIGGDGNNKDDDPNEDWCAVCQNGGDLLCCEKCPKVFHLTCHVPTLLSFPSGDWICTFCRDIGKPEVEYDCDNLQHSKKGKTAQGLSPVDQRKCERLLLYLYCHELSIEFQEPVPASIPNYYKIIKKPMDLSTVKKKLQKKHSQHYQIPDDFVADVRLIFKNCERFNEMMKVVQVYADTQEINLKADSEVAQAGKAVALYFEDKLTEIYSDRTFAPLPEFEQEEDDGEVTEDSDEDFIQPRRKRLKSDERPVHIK
The experiment in a line: Inhibition of His6FLAG-tagged TRIM33 isoform B expressed in Escherichia coli assessed as change in melting temperature at 100 uM by thermal shift assay. In short, it runs like this:
as §1

A short description of data set [6]: Solubility of the compound at pH 5. Particulars: buffer. Type of data set: physicochemical.
The target in data set [7] is Bromodomain-containing protein 4 (Homo sapiens, UniProt O60885). Description: Inhibition of His6FLAG-tagged BRD4-BD12 expressed in Escherichia coli assessed as change in melting temperature at 100 uM by thermal shift assay. In short, it runs like this: as §1

≈ marks a conversion by molar mass, not a printed value.

Sequence of Bromodomain-containing protein 2 (P25440 whole entry, looked up): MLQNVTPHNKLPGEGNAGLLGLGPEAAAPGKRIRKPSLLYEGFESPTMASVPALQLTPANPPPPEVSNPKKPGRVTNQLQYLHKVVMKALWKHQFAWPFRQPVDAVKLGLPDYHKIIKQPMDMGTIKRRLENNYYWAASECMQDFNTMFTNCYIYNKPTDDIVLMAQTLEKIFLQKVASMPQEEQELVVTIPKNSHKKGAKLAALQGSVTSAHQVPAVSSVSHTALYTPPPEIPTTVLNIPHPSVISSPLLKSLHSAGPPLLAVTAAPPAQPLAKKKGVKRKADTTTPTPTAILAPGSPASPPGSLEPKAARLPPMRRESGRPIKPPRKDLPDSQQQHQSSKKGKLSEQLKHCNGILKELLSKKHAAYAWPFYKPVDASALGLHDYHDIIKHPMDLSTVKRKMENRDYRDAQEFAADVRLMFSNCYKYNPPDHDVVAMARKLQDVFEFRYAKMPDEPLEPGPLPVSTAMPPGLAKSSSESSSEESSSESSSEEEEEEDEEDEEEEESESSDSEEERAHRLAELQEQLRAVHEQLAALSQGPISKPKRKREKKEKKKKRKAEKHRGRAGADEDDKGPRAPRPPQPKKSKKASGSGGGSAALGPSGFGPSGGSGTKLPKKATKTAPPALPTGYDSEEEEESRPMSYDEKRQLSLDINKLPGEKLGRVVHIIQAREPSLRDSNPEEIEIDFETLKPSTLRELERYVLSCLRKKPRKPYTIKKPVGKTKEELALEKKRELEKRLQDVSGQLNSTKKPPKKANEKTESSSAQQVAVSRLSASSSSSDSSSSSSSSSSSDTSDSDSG

Usually solubility stands for how much of the substance goes into solution per volume. For orientation: ΔTm means the shift of the melting midpoint relative to a reference. For the molecule `Cc1noc(C)c1-c1ccc(OCCCN2CCOCC2)c(S(=O)(=O)NC2CCCC2)c1`, the solubility in data set [1] stood at 210 µg/mL (≈ 453 µM); in data set [6], 1120 µg/mL (≈ 2430 µM). The ΔTm is below 1 °C in data set [2]; 1 °C in data set [3]; below 1 °C in data set [4]; below 1 °C in data set [5]; 5 °C in data set [7].
Take `Cc1ccc(-c2c(C)noc2C)cc1S(=O)(=O)NC1CCCC1`: the solubility in data set [1] and in data set [6] was below 1 µg/mL throughout. Also, the ΔTm in data set [2] was below 1 °C; in data set [3] it was 1 °C; in data set [4] it was below 1 °C; in data set [5] it was below 1 °C; in data set [7], 5 °C.

Source of the values: ChEMBL document CHEMBL2176978, “Fragment-based discovery of bromodomain inhibitors part 2: optimization of phenylisoxazole sulfonamides” (J Med Chem, 2012).
